Reference: ChEMBL document CHEMBL1145417, “Cytotoxic clerodane diterpenoids from fruits of Casearia grewiifolia” (J Nat Prod, 2007)
Converted amounts (≈) assume the structure as drawn. The source made the active and inactive calls. The rule behind the calls is not given here.

What was measured:
Type in all cases: functional, cell-based
KB = test: Cytotoxicity against human KB cells
Summary of the method: (§1)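 Colorimetric cytotoxicity assay following Skehan and co-workers' method. The cells were human KB (epidermoid carcinoma of the mouth), BC1 (breast cancer) and NCI-H187 (small cell lung cancer). Ellipticine and doxorubicin were the reference compounds.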

NCI-H187 = test: Cytotoxicity against human NCI-H187 cells; summary of the method: as §1
[1] = (§2) Cytotoxicity against human BC1 cells; summary of the method: as §1
BC1 = test: as §2; summary of the method: as §1

Compound	IC50 (KB)	IC50 (NCI-H187)	IC50 [1]	Activity (BC1)	Activity (KB)
C=C/C(C)=C\C[C@]1(C)[C@H](C)C[C@H](O)[C@@]23C(=C[C@H](OC(=O)CCCCC)C[C@@H]12)[C@@H](OC(C)=O)O[C@H]3OC(C)=O (relative stereo) [CASEARGREWINS I]	3.04 µg/mL (≈ 5.71 µM)	0.33 µg/mL (≈ 0.62 µM)	0.36 µg/mL (≈ 0.676 µM)		
COc1cccc2c1C(=O)c1c(O)c3c(c(O)c1C2=O)C[C@@](O)(C(=O)CO)C[C@@H]3O[C@H]1C[C@H](N)[C@H](O)[C@H](C)O1 [DOXORUBICIN]	0.23 µg/mL (≈ 0.423 µM)	0.048 µg/mL (≈ 0.0883 µM)	0.13 µg/mL (≈ 0.239 µM)		
C=C/C(C)=C\C[C@]1(C)[C@H](C)CC[C@@]23C(=C[C@H](OC(=O)CCCCC)C[C@@H]12)[C@@H](OC(C)=O)O[C@H]3OC(C)=O (relative stereo) [CASEARGREWINS H]	0.88 µg/mL (≈ 1.7 µM)	0.54 µg/mL (≈ 1.05 µM)	0.21 µg/mL (≈ 0.406 µM)		
C=C/C(C)=C\C[C@]1(C)[C@H](C)CC[C@@]23C(=C[C@H](OC(=O)CCC)C[C@@H]12)[C@@H](OC(C)=O)O[C@H]3OC(C)=O (relative stereo) [CASEARGREWINS E]	0.66 µg/mL (≈ 1.35 µM)	0.15 µg/mL (≈ 0.307 µM)	0.91 µg/mL (≈ 1.86 µM)		
Cc1c2ccncc2c(C)c2c1[nH]c1ccccc12 [ELLIPTECINE]	0.67 µg/mL (≈ 2.72 µM)		0.13 µg/mL (≈ 0.528 µM)		
C=C/C(C)=C\C[C@]1(C)[C@H](C)C[C@H](O)[C@@]23C(=C[C@H](OC(=O)CC(C)C)C[C@@H]12)[C@@H](OC(C)=O)O[C@H]3OC(C)=O (relative stereo) [CASEARGREWINS L]	6 µg/mL (≈ 11.6 µM)	0.32 µg/mL (≈ 0.617 µM)		inactive	
C=C/C(C)=C\C[C@]1(C)[C@H](C)[C@@H](O)[C@H](O)[C@@]23C(=C[C@H](OC(=O)CCCCC)C[C@@H]12)[C@@H](OC)O[C@H]3OC(C)=O (relative stereo) [CASEARGREWINS K]		5.11 µg/mL (≈ 9.81 µM)	3.4 µg/mL (≈ 6.53 µM)		inactive
C=C/C(C)=C\C[C@]1(C)[C@H](C)C[C@H](O)[C@@]23C(=C[C@H](OC(=O)CCCCC)C[C@@H]12)[C@@H](OC)O[C@H]3OC(C)=O (relative stereo) [CASEARGREWINS J]		1.22 µg/mL (≈ 2.42 µM)	0.99 µg/mL (≈ 1.96 µM)		inactive
C=C/C(C)=C\C[C@]1(C)[C@H](C)[C@@H](O)[C@H](O)[C@@]23C(=C[C@H](OC(=O)CC(C)C)C[C@@H]12)[C@@H](OC(C)=O)O[C@H]3OC(C)=O [ESCULENTIN B]		0.68 µg/mL (≈ 1.27 µM)	0.17 µg/mL (≈ 0.318 µM)		inactive
C=C/C(C)=C\C[C@]1(C)[C@H](C)C[C@H](O)[C@@]23C(=C[C@H](OC(=O)CCC)C[C@@H]12)[C@@H](OC)O[C@H]3OC(C)=O (relative stereo) [CASEARGREWINS G]	0.67 µg/mL (≈ 1.41 µM)	5.57 µg/mL (≈ 11.7 µM)	3.97 µg/mL (≈ 8.33 µM)		
C=C/C(C)=C\C[C@]1(C)[C@H](C)C[C@H](O)[C@@]23C(=C[C@H](OC(=O)CCC)C[C@@H]12)[C@@H](OC(C)=O)O[C@H]3OC(C)=O (relative stereo) [CASEARGREWINS F]		4.72 µg/mL (≈ 9.35 µM)	0.2 µg/mL (≈ 0.396 µM)		inactive
